# Bioassay records as filed in PubChem BioAssay.
# MrgX1 allo act = allosterically activates human MrgX1 receptor signaling. Q96LB2. MrgX1-HEK293, Fluo-4 calcium flux, FDSS; stronger effect = higher value. B-score at 10 µM. actives 0.63% (n = 310,000). AID 588675;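 active = plate-corrected calcium response at least 3 library SD above typical, normal starting fluorescence, not activating the receptor alone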;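 also: compound read alongside a low EC10 to EC30 dose of BAM8-22 agonist; peak minus trough fluorescence over baseline measured at the second addition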
# Target sequence (Q96LB2 whole entry, looked up): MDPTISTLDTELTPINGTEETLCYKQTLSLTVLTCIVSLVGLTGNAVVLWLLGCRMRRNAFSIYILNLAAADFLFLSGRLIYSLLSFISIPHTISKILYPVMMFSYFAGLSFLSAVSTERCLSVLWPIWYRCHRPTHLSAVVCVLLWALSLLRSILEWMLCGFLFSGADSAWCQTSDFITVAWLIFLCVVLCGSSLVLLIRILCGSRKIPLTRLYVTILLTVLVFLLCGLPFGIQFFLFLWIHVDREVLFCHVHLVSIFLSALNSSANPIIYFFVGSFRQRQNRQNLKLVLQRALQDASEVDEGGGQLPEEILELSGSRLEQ
# MrgX1 agonist = agonists of human MrgX1 receptor. actives 0.44% (n = 310,000). MrgX1-HEK293 cells, Fluo-4 calcium fluorescence, agonist mode; stronger effect = higher value. B-score at 10 µM. AID 588627. Q96LB2;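 active = calcium response B-score plate-corrected fluorescence ratio at least 3 library SD, with starting fluorescence B-score inside 5 SD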
#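 Material: HEK293 cells stably expressing human MrgX1 receptor | Quantity: 15,000 cells per well | Times: Cells plated overnight, dye loaded 0.5 h 37 °C, 0.5 h room temperature | Measured by: Kinetic Fluo-4 NW fluorescence of intracellular calcium | Control set: Positive and negative controls per plate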
# RGS4 block = inhibitors of human RGS4; P49798; HEK293 M3R/RGS4 inducible, Fluo-4 calcium flux; stronger effect = higher value; triggered by carbachol at its EC20; B-score at 10 µM; actives 0.45% (n = 310,000); AID 463165;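 active = B-score, a plate-corrected calcium signal, over three deviations above library mean, with baseline fluorescence within five deviations of library mean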;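 also: RGS4 expression induced by doxycycline in cells with stable M3 receptor; B-score is computed from the integrated fluorescence ratio over baseline after carbachol; higher B-score means a larger calcium signal and so more RGS4 inhibition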
# Target sequence (P49798 whole entry, looked up): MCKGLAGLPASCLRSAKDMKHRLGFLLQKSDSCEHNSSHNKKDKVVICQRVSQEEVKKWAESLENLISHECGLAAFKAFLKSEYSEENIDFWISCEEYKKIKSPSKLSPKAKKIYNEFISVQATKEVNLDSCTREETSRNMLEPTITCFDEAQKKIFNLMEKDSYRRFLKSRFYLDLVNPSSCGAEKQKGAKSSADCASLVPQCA
# RGS4 pot = RGS4 potentiation or activation; B-score at 10 µM; HEK293 M3R/inducible RGS4, carbachol calcium flux Fluo4; stronger effect = lower value; actives 0.92% (n = 310,000); AID 463111;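 active = B-score of the integrated calcium signal more than 4 SD below the library mean, with starting fluorescence not abnormally high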;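 also: negative B-score means reduced calcium response which marks RGS4 activation or potentiation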
#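 test system = M3R-expressing HEK293 line, RGS4 induced by doxycycline | probe or stimulus = carbachol at ECmax as muscarinic agonist stimulus | timing = dye loading 30 min 37 °C, buffer rest 30 min RT | signal = calcium dye Fluo4 fluorescence | evaluation = B score from integrated fluorescence ratio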
# MrgX1 antagonist = antagonists of human MrgX1 receptor; Q96LB2; MRGX1-HEK293 calcium flux, Fluo-4, BAM8-22 antagonism; stronger effect = lower value; B-score at 10 µM; actives 1.3% (n = 310,000); AID 588676;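 active = calcium-response B-score plate-corrected more than 3 library SD below zero, starting fluorescence within 5 deviations, no agonist response on first addition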;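 also: peak minus trough fluorescence over baseline after final BAM8-22 challenge near maximal dose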
# Numbers without * were called inactive; i = inactive; . = no result given. A selection: hits, their analogues and other compounds. The true share with any hit is near 3.5%.
SMILES,MrgX1 allo act,MrgX1 agonist,RGS4 block,RGS4 pot,MrgX1 antagonist
CCC(=O)Nc1cccc(C2=NOC3(C2)C[C@@H](C(N)=O)N(C(=O)COc2ccc(Cl)cc2)C3)c1 (stereo partly drawn),8.9*,i,i,i,i
CCN1CCc2c(sc(NC(=O)c3ccc(S(=O)(=O)N(C)c4ccccc4)cc3)c2C(=O)NC)C1,i,59*,i,-7.5*,i
COc1cc(/C=C2\SC(=S)N(NC(=O)c3cccnc3)C2=O)ccc1O,i,i,i,i,-6.7*
CCCN(CC1CC1)C(=O)COC(=O)c1ccc(CNS(=O)(=O)c2ccc(F)c(Cl)c2)cc1,i,i,i,i,-4.9*
Cc1nc(-c2ccc(Cl)cc2)sc1C1(C)CC(c2cccc([N+](=O)[O-])c2)=NO1 (stereo not drawn),i,i,i,i,i
O=C(COc1ccccc1[N+](=O)[O-])Nc1cc(Cl)ccc1C(=O)O,i,i,i,i,i
Cc1ccc2nc(C)c3c(c2c1)N(c1ccc(F)cc1)CC3,i,i,i,i,i
CSCCC(NS(=O)(=O)c1ccc(C)c(C(=O)O)c1)C(=O)O (stereo not drawn),i,i,i,i,i
COCCn1c(=NC(=O)CSC(C)=O)sc2cc(F)ccc21,i,i,i,i,-9.3*
COc1ccc(-c2cc(=O)oc3cc(OCC(=O)Nc4ccc(CCO)cc4)ccc23)cc1,i,i,i,i,i
COc1ccccc1C(=O)NCCC(=O)N(C)CC(=O)Nc1ccc(C)cc1,i,i,i,i,-5.2*
Cc1cc(O)c(C(C[N+](=O)[O-])c2ccc(Cl)cc2)c(=O)o1 (stereo not drawn),i,i,i,i,i
CCOC(=O)c1c(NC(C)=O)sc2c(OC)c(Br)ccc12,i,i,i,i,i
O=C(Cc1ccccc1)NS(=O)(=O)c1ccc(N=NN2CCOCC2)cc1,i,i,i,i,i
O=C(COC(=O)c1cccc(S(=O)(=O)Nc2ccc(F)cc2)c1)NCCN1C(=O)CSC1=O,i,i,i,i,i
CC(=O)OCC1OC(OCc2cn(C[C@H]3CC[C@H](Cn4cc(COC5OC(COC(C)=O)C(OC(C)=O)C(OC(C)=O)C5OC(C)=O)nn4)O3)nn2)C(OC(C)=O)C(OC(C)=O)C1OC(C)=O (stereo partly drawn),i,i,i,i,i
O=C(NC(=S)NC1CC1)c1cccnc1,i,i,i,i,-4.7*
Cc1nn(CCCC(=O)NCc2ccc(F)cc2)c(=O)c2nccn12,i,i,i,i,-5.5*
O=C1c2cccc3c([N+](=O)[O-])ccc(c23)C(=O)N1O,i,i,i,i,-8.6*
CC(Oc1ccc(Br)cc1)C(=O)NC1CCN(Cc2ccccc2)CC1 (stereo not drawn),i,i,i,-7.6*,i
Cc1ccc(C(=O)Nc2ccccc2C(=O)NCc2ccco2)cc1S(=O)(=O)N1CCCCC1,i,i,i,i,i
Cc1ccc(S(=O)(=O)Nc2c(C)n(C)n(-c3ccccc3)c2=O)cc1C(=O)OCC(=O)N1CCCC(C)C1 (stereo not drawn),i,i,i,i,i
CCOC(=O)C1CCN(c2c(NCCN(CC)c3ccccc3)c(=O)c2=O)CC1,10*,i,i,i,i
CC(C)CCn1c(N2CCCC2)nc2c1c(=O)n(C)c(=O)n2C,i,i,i,i,i
CCN(c1ccccc1)S(=O)(=O)c1ccc(Cl)c(C(=O)OCC(=O)c2[nH]c(C)c(C(C)=O)c2C)c1,i,i,i,-7.2*,i
SMILES,MrgX1 allo act,MrgX1 agonist,RGS4 block,RGS4 pot,MrgX1 antagonist
O=C(/C=C/c1ccccc1)CC(O)(c1ccccc1)C(F)(F)F (stereo not drawn),i,i,i,-10*,i
COc1cc(/C=N/NC(N)=O)ccc1OC(=O)c1cccs1,9.5*,i,i,i,i
COC(=O)c1ccc(C2/C(=C(/O)c3ccc4c(c3)CC(C)O4)C(=O)C(=O)N2Cc2ccncc2)cc1 (stereo not drawn),i,i,i,i,i
CC(=O)CS(=O)(=O)c1ccc(Oc2ccc(S(=O)(=O)CC(C)=O)cc2)cc1,i,i,i,i,i
Cn1c(N)c(C(=O)CN2CCc3ccccc3C2)c(=O)n(C)c1=O,i,i,i,i,i
COc1cccc(NC(=O)c2cc3cccc(OC)c3o/c2=N\O)c1,i,i,6.1*,i,i
O=C(CN1CCCC1)N1c2ccccc2Sc2ccc(C(F)(F)F)cc21,i,i,i,-8.1*,i
CCOC(=O)CSc1nc2ccc(NC(=O)CSc3nnnn3Cc3ccccc3)cc2s1,6.9*,i,i,i,i
CCCCCn1c(SCc2ccncc2)nc2cc(C(=O)NCc3ccco3)ccc2c1=O,i,i,i,-8*,i
Cc1nc(C(=O)Nc2cc(Cl)ccc2Cl)nn1-c1cc(OC(C)C)c(Cl)cc1Cl,i,i,i,i,-5.1*
CCOCCCNC(=O)CN1C(=O)COc2ccc(S(=O)(=O)N3CC(C)CC(C)C3)cc21 (stereo not drawn),i,i,i,i,i
CCOC(=O)[C@@H]1[C@H]2COc3cc(OC)ccc3[C@@H]2N2C(=O)N(c3ccc(OC)cc3)C(=O)[C@]12C,i,i,i,i,i
C#CCOCCOCCOCCNc1nc(N2CCN(C(=O)CCCCCCCCCCNC(=O)[C@H](CCCCN)n3cc(C)nn3)CC2)nc(N2CCN(C(=O)CCCCCCCCCCNC(=O)[C@H](CCCN=C(N)N)n3cc(C[C@@H](C)CC)nn3)CC2)n1,i,104*,.,.,i
Cc1cccc(NC(=O)CCCCCN2C(=O)[C@@H]3Cc4ccccc4CN3C2=O)c1,i,i,i,i,i
Cn1c(SCC(=O)N2CCCc3ccccc32)nnc1-c1c[nH]c2ccccc12,i,i,i,i,i
CCOC(=O)CSc1nnc(CNC(=O)c2cccc(C)c2)n1C,i,i,i,i,i
O=C(COc1ccccc1)N1CCc2ccccc21,i,i,i,i,i
CSc1ccccc1C(=O)C1CCCN(S(=O)(=O)c2c(C)noc2C)C1 (stereo not drawn),i,i,i,i,i
CC1=NN(c2ccccc2)C(=O)C1N=Nc1cccc(O)c1 (stereo not drawn),i,i,i,i,i
O=C(Nc1ccc(Cl)cc1)[C@@H]1[C@@H]2C(=O)N(c3ccc(Cl)cc3Cl)C(=O)[C@@H]2[C@H]2C=CC=NN21,i,i,i,i,-5.1*
COc1cccc(S(=O)(=O)Nc2cccc(C(=O)N3CCCC3)c2)c1,i,i,i,i,i
Nc1ncnc2c1ncn2[C@@H]1O[C@H](COP(=O)(O)OP(=O)(O)OP(=O)(O)O)[C@@H](O)[C@H]1O,i,45*,.,.,i
O=C1C(Cc2ccccc2O)NC(=S)N1c1ccccc1 (stereo not drawn),i,i,i,i,i
